Here are results for 1 compound from ChEMBL document CHEMBL3525963, “Tissue distribution and elimination of [14C]apixaban in rats” (Drug Metab Dispos, 2011).

Holding throughout (assay type): ADME, organism-based
What all share (design): dose 5 mg/kg, dosed compound name [14C]-apixaban, route oral
What all share (conditions): in vivo

One data set has as its system Muscle tissue. Kind of data set: Biodistribution in pregnant Sprague-Dawley rat muscle at 5 mg/kg, po administered as single dose measured after 24 hrs. In short, it runs like this: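 Pregnant SD rats (270-319 g) were fasted overnight and given one oral gavage of 5 mg/kg (100 μCi/kg) in 0.5% Tween 80 in Labrafil. One rat was euthanized per time point (0.5, 1, 4, 8, 24, 48 h) and the carcass frozen. 40 µm sagittal sections were phosphor-imaged against [14C]glucose standards and results reported as µg eq/g; LLOQ 0.037 µg eq/g.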

For another data set, the system named is Liver. The experiment in a line: Biodistribution in pregnant Sprague-Dawley rat liver at 5 mg/kg, po administered as single dose measured after 48 hrs. In short, it runs like this: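 Fasted pregnant SD rats (n=6, 270-319 g) each received one oral gavage dose of [14C]apixaban, 5 mg/kg (100 μCi/kg), in 0.5% Tween 80/Labrafil. One rat was killed at each of 0.5, 1, 4, 8, 24 and 48 h. Carcasses were frozen in hexane/dry ice, cut into 40 µm sagittal sections, exposed to phosphor plates and quantified against [14C]glucose standards as µg eq/g. LLOQ was 0.037 µg eq/g.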

The subject of another data set is Plasma. Kind of data set: Drug metabolism in Sprague-Dawley rat plasma assessed as apixaban level at 5 mg/kg, po by HPLC method. The procedure, abridged:
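After a 5 mg/kg oral dose, samples were radioprofiled by HPLC. The column was C18 with a 0.4% formic acid (pH 3.2)/acetonitrile gradient at 0.7 mL/min. Fractions were collected every 0.25 min and counted for radioactivity. Peaks were identified by ESI LC/MS/MS against synthetic standards. Milk was taken at 1, 6, 12 and 24 h.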

The subject of another data set is Adrenal gland. The experiment in a line: Biodistribution in pregnant Sprague-Dawley rat adrenal gland at 5 mg/kg, po administered as single dose measured after 8 hrs.
The subject of another data set is Harderian gland. The experiment in a line: Biodistribution in pregnant Sprague-Dawley rat harderian gland at 5 mg/kg, po administered as single dose measured after 1 hr.

Structures are written as SMILES.

In the case of `COc1ccc(-n2nc(C(N)=O)c3c2C(=O)N(c2ccc(N4CCCC[14C]4=O)cc2)CC3)cc1`, the Radiolabel recovery entry is reported as “Not detected assumed BLQ” with Muscle tissue, “Not detected assumed BLQ” with Liver, 0.18 ugequiv/g with Adrenal gland and 1.09 ugequiv/g with Harderian gland. Further, the Compound recovery with Plasma worked out at 97%.
